Experimental data published in ChEMBL document CHEMBL4342478, “Discovery of Potent N-Ethylurea Pyrazole Derivatives as Dual Inhibitors of Trypanosoma brucei and Trypanosoma cruzi” (ACS Med Chem Lett, 2020).
Activity calls are given as the source filed them. The rule behind the calls is not given here.

Experiments:
[1] = Half life in human liver microsomes; assay type: ADME, Microsome
[2] = tested on: Trypanosoma cruzi; experiment: Antitrypanosomal activity against Trypanosoma cruzi infected in rat H9C2 cells by DRAQ5 DNA dye based imaging analysis; assay type: functional, organism-based
In short: (§1)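 IC50 values are the mean of two independent experiments. The T. b. brucei assay uses free parasites. The T. cruzi assay uses intracellular parasites in H9c2 host cells.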

[3] = Selectivity index, ratio of cytotoxicity against rat H9C2 cells to IC50 for antitrypanosomal activity against Trypanosoma cruzi infected in rat H9C2 cells; assay type: toxicity, cell-based; settings: read-out: Selectivity Index
[4] = tested on: Trypanosoma cruzi; experiment: Antitrypanosomal activity against Trypanosoma cruzi Tulahuen C2C4 trypomastigotes infected in rat L6 cells after 96 hrs by photometric analysis; assay type: functional, organism-based
[5] = tested on: Trypanosoma cruzi; experiment: Trypanosomacidal activity against Trypanosoma cruzi strain Y trypomastigotes assessed as reduction in number of infected cells at 0.078 uM measured within first 24 hrs by Hoechst 33342 staining based fluorescence imaging assay; assay type: functional, organism-based
In short: (§2)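 Time-to-kill assay against intracellular T. cruzi, with test article at 0.312 or 0.078 μM. Controls were benznidazole 20 μM, posaconazole 0.04 μM and DMSO. The number of infected host cells was tracked over time after drug addition.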

[6] = tested on: Trypanosoma cruzi; experiment: Trypanosomacidal activity against Trypanosoma cruzi strain Y trypomastigotes assessed as reduction in number of infected cells at 0.078 uM measured for 24 to 96 hrs by Hoechst 33342 staining based fluorescence imaging assay relative to benznidazole; assay type: functional; in short: as §2
[7] = tested on: Trypanosoma brucei rhodesiense; experiment: Antitrypanosomal activity against blood stream form of Trypanosoma brucei rhodesiense STIB900 after 72 hrs by Alamar blue based fluorometric assay; assay type: functional, organism-based
[8] = Selectivity index, ratio of IC50 for human HEK293 cells incubated for 69 hrs by resazurin dye based fluorescence analysis to IC50 for antitrypanosomal activity against Trypanosoma brucei brucei BS427; assay type: toxicity; settings: read-out: Ratio IC50
[9] = tested on: Leishmania donovani; experiment: AntiLeishmanial activity against amastigote form of Leishmania donovani MHOM/ET/67/L82 after 72 hrs by Alamar blue dye based fluorometric analysis; assay type: functional, organism-based
[10] = tested on: Trypanosoma cruzi; experiment: Antitrypanosomal activity against Trypanosoma cruzi Brazil trypomastigotes expressing firefly luciferase infected in BALB/c mouse assessed as reduction in parasitemia at 50 mg/kg, po via gavage twice daily at 30 mins after administration with 50 mg/kg, ip CYP inhibitor, 1-aminobenzotriazole twice daily and measured after 6 days by bioluminescence assay; assay type: functional, organism-based
In short: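 BALB/c mice were infected with trypomastigotes of a transgenic T. cruzi Brazil strain expressing firefly luciferase. Treatment was by oral gavage twice daily: vehicle (PBS with 2% methylcellulose and 0.5% Tween 80), or 50 mg/kg test article given 30 min after ip 1-aminobenzotriazole 50 mg/kg. Benznidazole 30 mg/kg was given by oral gavage once daily. Parasite load was measured by bioluminescence imaging at treatment day 0 (3 days post infection) and day 6.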

[11] = tested on: Trypanosoma brucei brucei; experiment: Antitrypanosomal activity against Trypanosoma brucei brucei BS427 after 48 hrs by resazurin dye based fluorescence assay; assay type: functional, organism-based; settings: Trypanosoma brucei, BS427, 48 h; read-out: IC50; in short: as §1
[12] = Metabolic stability in mouse liver microsomes; assay type: ADME, Microsome
[13] = Metabolic stability in human liver microsomes; assay type: ADME, Microsome
[14] = tested on: Plasmodium falciparum; experiment: Antiplasmodial activity against erythrocytic stage of Plasmodium falciparum after 48 hrs by [3H]-hypoxanthine incorporation assay; assay type: functional, organism-based
[15] = Toxicity in BALB/c mouse infected with Trypanosoma cruzi Brazil trypomastigotes expressing firefly luciferase assessed as body weight loss at 50 mg/kg, po via gavage twice daily at 30 mins after administration with 50 mg/kg, ip CYP inhibitor, 1-aminobenzotriazole twice daily; assay type: organism-based; settings: in vivo, 0.5 h
In short: (§3)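 Acutely infected BALB/c mice carried luciferase-expressing T. cruzi Brazil strain. Mice received oral gavage twice daily of 50 mg/kg test article in PBS with 2% methylcellulose and 0.5% Tween 80. Each dose followed ip 1-aminobenzotriazole 50 mg/kg by 30 min.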

[16] = Toxicity in BALB/c mouse infected with Trypanosoma cruzi Brazil trypomastigotes expressing firefly luciferase assessed as lethargy at 50 mg/kg, po via gavage twice daily at 30 mins after administration with 50 mg/kg, ip CYP inhibitor, 1-aminobenzotriazole twice daily; assay type: organism-based; settings: in vivo, 0.5 h; in short: as §3
[17] = Kinetic solubility of compound at pH 2 to 6.5 by nephelometry; assay type: physicochemical; settings: buffer, read-out: Kinetic_solubility

## O=C(NCCn1ccc(-c2ccc(F)c(F)c2)n1)N1CC[C@H](F)C1
[1]
  half-life: 23 min
[2]
  IC50: 16 nM
[3]
  selectivity ratio: 588 to 3160
[4]
  Activity: Active
[5]
  Activity: Active
[6]
  fold change (FC): 36
[7]
  Activity: Active
[8]
  selectivity ratio at 69 h: 8650
[9]
  Activity: Active
[10]
  Activity: Active
[11]
  IC50: 9 nM
[12]
  Stability: Stable
[13]
  Stability: Stable
[14]
  Activity: Active
[15]
  Activity: Toxic
[16]
  Activity: Toxic
[17]
  solubility kinetic: > 20 µg/mL
